GSK3A inh – inhibitors of human GSK-3 alpha kinase; P49840; ADP-Glo luminescence, 60 min; inhibition, % at 10 µM; hit rate 0.1% among 320,000; AID 2650;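 active means more than half of replicates show inhibition above 20%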;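 further: GST-tagged GSK-3 alpha with peptide substrate and 25 µM ATP; 0% = DMSO neutral wells and 100% = GW8510 positive control wells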
CDK5 inh – blocks human CDK5/p35 kinase activity | hit rate 0.01% among 330,000 | Q00535+Q15078 | inhibition, % at 10 µM | Recombinant CDK5/p35, ADP-Glo luminescence, 60 min;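 active means highest replicate inhibition of at least 50% and at least 75% of replicates reaching 50%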;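 further: plate controls were DMSO neutral control for no effect and GW8510 at 10 µM for full effect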
GSK3beta inhib – blocks human GSK3beta kinase activity | GST-GSK3beta kinase, ADP-Glo luminescence, 60 min; stronger effect = lower value | activity score (negative = inhibition), % at 10 µM | hit rate 0.038% among 300,000;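 active means more than half of replicate wells score below -50%, meaning over 50% inhibition versus plate controls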;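 further: 0% = median DMSO wells and -100% = median GW8510 positive control wells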
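Assay system: GST-tagged human GSK3beta kinase, cell-free; Input: 1.6 ng GSK3beta; Medium: Tris/MgCl2 kinase buffer; Timing: 60 min enzyme reaction, room temperature; Signal: ADP-Glo luminescence quantifying ADP generated by kinase; Evaluation: score relative to plate controls; Benchmarks: DMSO neutral wells and GW8510 at 20 µM as positive.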
STK33 inh – blocks human STK33 kinase activity | purified STK33, MBP phosphorylation, ADP-Glo luminescence | Q9BYT3 | inhibition, % at 10 µM | hit rate 0.073% among 320,000;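 active means inhibition at or above 25%, using the most active replicate where run in duplicate; inactive means inhibition below 25%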
Target sequence (Q9BYT3 whole entry, looked up): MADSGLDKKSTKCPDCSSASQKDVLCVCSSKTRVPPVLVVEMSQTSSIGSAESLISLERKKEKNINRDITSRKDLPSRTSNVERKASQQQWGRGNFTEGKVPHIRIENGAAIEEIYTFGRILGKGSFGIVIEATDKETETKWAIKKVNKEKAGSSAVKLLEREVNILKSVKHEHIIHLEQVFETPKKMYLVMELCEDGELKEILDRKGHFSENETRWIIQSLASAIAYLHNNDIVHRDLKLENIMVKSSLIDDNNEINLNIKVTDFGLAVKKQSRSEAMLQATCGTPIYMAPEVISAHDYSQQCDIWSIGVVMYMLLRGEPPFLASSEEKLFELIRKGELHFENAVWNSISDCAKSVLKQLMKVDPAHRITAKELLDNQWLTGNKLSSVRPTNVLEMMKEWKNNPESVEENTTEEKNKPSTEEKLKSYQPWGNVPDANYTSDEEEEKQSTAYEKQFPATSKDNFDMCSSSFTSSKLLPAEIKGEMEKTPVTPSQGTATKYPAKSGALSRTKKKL
DYRK1A inh – inhibitors of rat Dyrk1A kinase; Q63470; ADP-Glo luminescence, NFATc1 peptide; inhibition, % at 12.5 µM; hit rate 0.43% among 310,000; AID 504441; in the data active means inhibition above about 50%;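 further: plate controls were vehicle with enzyme for no effect and no enzyme for full effect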
ADP-Glo artifact – ADP-Glo luciferase interference, Dyrk1A counter-screen. AC50, µM (titrated, usually from 12 µM), without a hit: at the top dose activity change, negative = inhibition. AID 588348. 1,300 tested, under 10 active. shares compounds with DYRK1A inh. ADP-Glo luciferase artifact assay, no Dyrk1A, luminescence;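 active means fitted half-maximal dose AC50 no more than ten times the top valid tested dose, with luminescence dropping as dose rises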
* marks the source's active call; other numbers are inactive results. This is one part of a sample in which hits are shown more often than they occur.

Screening CC[C@@H](C)[C@H](CNC)NC[C@@H](Cc1cccc2ccccc12)NCCc1cccc(C(F)(F)F)c1 returned GSK3A inh 17, CDK5 inh 1, GSK3beta inhib -5, STK33 inh 0, DYRK1A inh 55* and ADP-Glo artifact 4%.
`Cc1[nH][nH]c(=O)c1N=Nc1ccc(Br)c(Cl)c1` gave GSK3A inh 1, CDK5 inh -1, GSK3beta inhib 0, STK33 inh 2 and DYRK1A inh 9.
`COc1cc(O)cc2cc3c(c(O)c12)C(=O)CC(C)(O)O3` (centres undefined) gave GSK3A inh 21, CDK5 inh 5, STK33 inh 8, DYRK1A inh 108* and ADP-Glo artifact 5%.
Screening O=C(CSCC(=O)Nc1nc(-c2ccc3c(c2)OCO3)cs1)Nc1nccs1 returned GSK3A inh 1, CDK5 inh 0, GSK3beta inhib 0, STK33 inh 1 and DYRK1A inh 0.
`COc1ccc(C2(C)NC(=O)N(CC(=O)NCC(=O)Nc3ccc(F)c(F)c3F)C2=O)cc1OC` (centres undefined) gave GSK3A inh -5, CDK5 inh -2, STK33 inh -1 and DYRK1A inh -4.
COc1ccc2c(c1)CCc1cn[nH]c1-2 was read as GSK3A inh 0, CDK5 inh 2, GSK3beta inhib -2, STK33 inh 0, DYRK1A inh 51* and ADP-Glo artifact 7%.
For O=C(NCc1cccnc1)c1cc(S(=O)(=O)N2CCCC2)c(Cl)cc1Cl the results were CDK5 inh -2, GSK3beta inhib -2 and DYRK1A inh 2.
`Cc1cc2c(ccc3[nH]onc32)n1` gave GSK3A inh 3, CDK5 inh 3, GSK3beta inhib -6, STK33 inh 2, DYRK1A inh 51* and ADP-Glo artifact 8%.
Screening O=c1nc2n(c3sc4c(c13)CCCC4)C(CBr)CS2 (centres undefined) returned GSK3A inh 2, CDK5 inh 0, GSK3beta inhib -4, STK33 inh -1, DYRK1A inh 51* and ADP-Glo artifact 7%.
`CC(=O)N(CN1C(=O)c2ccccc2C1=O)c1cccc(C)c1` gave GSK3A inh -1, CDK5 inh 0, GSK3beta inhib 1, STK33 inh -1 and DYRK1A inh 3.
COc1cccc(NC(=O)NCc2ccccc2Cl)c1 was read as GSK3A inh 0, CDK5 inh 0, GSK3beta inhib -1, STK33 inh -4 and DYRK1A inh -1.
C=CCSC1=NC(=O)/C(=C/c2cccs2)S1 was read as GSK3A inh 9, CDK5 inh 0, STK33 inh -1, DYRK1A inh 76* and ADP-Glo artifact 8%.
O=c1cc(-c2ccc(O)c(O)c2)oc2cc(O)c(C3OC(CO)C(O)C(O)C3O)c(O)c12 (centres undefined) was read as GSK3A inh -2, CDK5 inh 0, GSK3beta inhib 1, STK33 inh 2 and DYRK1A inh 18.
COC(=O)Nc1nnc(CCc2ccccc2)s1 was read as GSK3A inh -1, CDK5 inh -1, GSK3beta inhib -1, STK33 inh 1 and DYRK1A inh 5.
CCCCOc1ccc(C(=O)N(CC)CC(=O)NCc2cccs2)cc1 was read as GSK3A inh 9, CDK5 inh 1, GSK3beta inhib -5, STK33 inh 4 and DYRK1A inh 5.
`Cn1c(C(=O)NCc2ccccn2)cc2c(=O)n(C)c3ccccc3c21` gave CDK5 inh -1, GSK3beta inhib -4, STK33 inh 2 and DYRK1A inh 19.
`O=c1cc(-c2ccccc2)c2c(O)cc(O)cc2o1` gave GSK3A inh 72*, CDK5 inh 3, GSK3beta inhib -58*, STK33 inh 1, DYRK1A inh 61* and ADP-Glo artifact 6%.
Screening Cc1cnc(C(=O)OCC(=O)Nc2cc(-c3ccccc3)nn2-c2ccccc2)cn1 returned GSK3A inh 0, CDK5 inh 1, GSK3beta inhib 1, STK33 inh 0 and DYRK1A inh -5.
For CNC(=O)Cn1nc(-c2ccc(C)cc2)c2ccccc2c1=O the results were GSK3A inh -2, CDK5 inh -1, STK33 inh -1 and DYRK1A inh -3.
`CC(Oc1ccc(Br)cc1Br)C(=O)Nc1cccnc1Cl` (centres undefined) gave CDK5 inh 3, GSK3beta inhib 0, STK33 inh 0 and DYRK1A inh 3.
Screening COCCCn1c(SCC(=O)NC2CCCCC2)nnc1-c1ccncc1 returned GSK3A inh 8, CDK5 inh 0, GSK3beta inhib 0, STK33 inh -1, DYRK1A inh 51* and ADP-Glo artifact 8%.
`O=C(COc1ccc2c(-c3ccccc3)cc(=O)oc2c1)Nc1ccc(CCO)cc1` gave GSK3A inh 0, CDK5 inh -1, GSK3beta inhib -1, STK33 inh 0 and DYRK1A inh 3.
Screening N#C/C(=C/c1ccc(O)c(O)c1)c1nc2ccccc2[nH]1 returned GSK3A inh 10, CDK5 inh 1, GSK3beta inhib -2, STK33 inh 7, DYRK1A inh 67* and ADP-Glo artifact 9%.
COc1ccc(/C=C/C(=O)O)cc1 was read as CDK5 inh -3, DYRK1A inh 62* and ADP-Glo artifact 6%.
`COCCCNc1c2c3c(cccc3[nH]c1=O)C(=O)c1ccccc1-2` gave GSK3A inh 40, CDK5 inh 2, STK33 inh 23, DYRK1A inh 65* and ADP-Glo artifact 15%.
Screening CCN1CCCC1CNC(=O)Cn1nc(C)n2nc(-c3ccccc3)cc2c1=O (centres undefined) returned GSK3A inh -2, CDK5 inh 1, GSK3beta inhib 2, STK33 inh 0 and DYRK1A inh 7.
CCOc1ccc(N2CC(C(=O)NC3=NCCS3)CC2=O)cc1 (centres undefined) was read as GSK3A inh -1, CDK5 inh 1, GSK3beta inhib 4, STK33 inh 0 and DYRK1A inh 15.
For Cc1cc(O)c2c(c1)C(=O)c1cc(O)cc(O)c1C2=O the results were GSK3A inh 14, CDK5 inh -1, GSK3beta inhib -8, STK33 inh 4, DYRK1A inh 66* and ADP-Glo artifact 7%.
`CCOC(=O)C1CCCN(c2c(N3CCN(C4CCCCC4)CC3)c(=O)c2=O)C1` (centres undefined) gave GSK3A inh -2, CDK5 inh 0, GSK3beta inhib 1, STK33 inh -1, DYRK1A inh 60* and ADP-Glo artifact 6%.
Screening Cc1cccc(C(CC(=O)NCc2ccco2)c2ccccc2)c1O (centres undefined) returned GSK3A inh -3, CDK5 inh -1, GSK3beta inhib -1, STK33 inh -1 and DYRK1A inh 0.

Bioassay records (PubChem)
